One block for each compound: values may come before it. Calls of active or inactive are those of the source. No cut-off for these calls is given here.
Key:
[1] = target: Mitogen-activated protein kinase 14 (Homo sapiens, UniProt Q16539); assay: Inhibition of human p38-alpha expressed in Escherichia coli
THP-1 = assay: Inhibition of LPS-induced TNFalpha production in human THP1 cells by ELISA; type: functional, cell-based
In short: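 THP-1 cells grown in RPMI 1640 with 10% FBS, 40000 cells/well. Compound or vehicle was added (1% DMSO final), then LPS at 1 μg/mL final. Cells were incubated overnight at 37 °C, 5% CO2. TNF in the supernatant was measured by sandwich ELISA: anti-human TNF capture, biotinylated polyclonal detection, streptavidin-peroxidase read-out.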

Mus musculus [2] = assay: Inhibition of LPS-induced TNFalpha release in BALB/c mouse administered at 10 mg/kg before 2 hrs of LPS challenge; type: functional, organism-based; set-up: dose 10 mg/kg
In short: (§1)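 BALB/c mouse LPS-TNF model. Compound was given at 10 mpk at time points from 30 min to 10 h before LPS challenge, and TNF suppression was assessed at each pretreatment interval.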

Liver microsomes = assay: Metabolic stability in human liver microsomes; type: ADME, Microsome
[3] = target: T1, Tyrosine-protein kinase JAK3 (Homo sapiens, UniProt P52333); assay: Inhibition of JAK3
T1 sequence (P52333 whole entry): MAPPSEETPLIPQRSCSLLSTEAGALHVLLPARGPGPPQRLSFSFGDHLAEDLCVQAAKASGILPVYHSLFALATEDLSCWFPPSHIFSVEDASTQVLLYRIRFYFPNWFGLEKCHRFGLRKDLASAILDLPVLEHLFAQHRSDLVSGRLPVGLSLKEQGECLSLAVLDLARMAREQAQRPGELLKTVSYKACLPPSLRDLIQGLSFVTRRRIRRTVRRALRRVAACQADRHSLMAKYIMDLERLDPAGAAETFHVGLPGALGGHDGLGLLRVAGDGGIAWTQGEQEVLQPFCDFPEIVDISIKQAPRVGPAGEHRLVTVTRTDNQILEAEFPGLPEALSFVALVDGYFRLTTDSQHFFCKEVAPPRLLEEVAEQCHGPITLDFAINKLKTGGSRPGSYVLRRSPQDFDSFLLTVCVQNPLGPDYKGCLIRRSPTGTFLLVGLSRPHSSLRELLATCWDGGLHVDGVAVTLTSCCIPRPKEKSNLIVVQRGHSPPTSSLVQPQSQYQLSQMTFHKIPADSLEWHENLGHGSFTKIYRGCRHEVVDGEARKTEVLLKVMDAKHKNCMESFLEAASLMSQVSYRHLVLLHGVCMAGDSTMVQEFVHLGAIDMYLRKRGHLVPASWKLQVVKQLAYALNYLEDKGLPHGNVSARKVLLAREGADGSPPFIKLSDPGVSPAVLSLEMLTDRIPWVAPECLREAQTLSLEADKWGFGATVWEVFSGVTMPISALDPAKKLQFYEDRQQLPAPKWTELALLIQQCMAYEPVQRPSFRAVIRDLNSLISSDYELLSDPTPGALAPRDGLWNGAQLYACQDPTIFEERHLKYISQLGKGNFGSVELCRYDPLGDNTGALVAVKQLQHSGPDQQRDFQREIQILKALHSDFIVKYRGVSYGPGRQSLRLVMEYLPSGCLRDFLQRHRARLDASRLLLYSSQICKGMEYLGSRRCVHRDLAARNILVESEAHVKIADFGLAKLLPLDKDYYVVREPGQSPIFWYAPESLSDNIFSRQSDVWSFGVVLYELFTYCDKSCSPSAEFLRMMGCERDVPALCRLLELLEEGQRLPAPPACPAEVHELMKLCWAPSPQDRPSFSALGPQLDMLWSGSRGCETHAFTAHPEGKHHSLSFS

[4] = Cytotoxicity against phytohemagglutininin-stimulated human T blast cells at 30 uM after 24 hrs relative to control; type: cell-based; conditions: t-cell
In short: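 PBMC T cells (1.25×10^6/mL) stimulated with 5 μg/mL PHA for 4 days to give dividing blasts. Blasts at 1.5×10^6/mL were exposed to 30 μM compound in RPMI with 10% FBS and 0.003% DMSO final, for 24 h at 37 °C, 5% CO2. Viability was read as metabolic activity by AlamarBlue and expressed relative to control.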

[5] = target: Protein kinase C alpha type (Homo sapiens, UniProt P17252); assay: Inhibition of PKCalpha
[6] = target: T2, Tyrosine-protein kinase ZAP-70 (Homo sapiens, UniProt P43403); assay: Inhibition of Zap70
T2 sequence (P43403 whole entry): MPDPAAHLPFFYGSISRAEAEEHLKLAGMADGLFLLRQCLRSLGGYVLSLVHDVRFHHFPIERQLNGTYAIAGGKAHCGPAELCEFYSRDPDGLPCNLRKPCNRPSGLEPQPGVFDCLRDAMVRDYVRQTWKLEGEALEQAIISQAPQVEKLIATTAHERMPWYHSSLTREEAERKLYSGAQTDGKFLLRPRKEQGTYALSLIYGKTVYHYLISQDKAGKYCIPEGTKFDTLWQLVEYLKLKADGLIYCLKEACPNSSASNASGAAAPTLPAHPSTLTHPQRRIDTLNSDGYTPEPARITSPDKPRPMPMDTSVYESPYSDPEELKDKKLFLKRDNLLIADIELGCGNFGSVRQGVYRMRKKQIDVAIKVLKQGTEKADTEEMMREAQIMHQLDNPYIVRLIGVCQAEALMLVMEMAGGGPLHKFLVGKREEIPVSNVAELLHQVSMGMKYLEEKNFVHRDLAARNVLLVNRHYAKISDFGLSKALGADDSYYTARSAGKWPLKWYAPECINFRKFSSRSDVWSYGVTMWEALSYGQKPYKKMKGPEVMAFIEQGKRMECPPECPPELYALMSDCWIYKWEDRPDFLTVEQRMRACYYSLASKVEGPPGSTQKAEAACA

[7] = Clearance in mouse; type: ADME, organism-based; conditions: in vivo
[8] = target: Vascular endothelial growth factor receptor 2 (Homo sapiens, UniProt P35968); assay: Inhibition of KDR
Sequence of Vascular endothelial growth factor receptor 2 (P35968 whole entry): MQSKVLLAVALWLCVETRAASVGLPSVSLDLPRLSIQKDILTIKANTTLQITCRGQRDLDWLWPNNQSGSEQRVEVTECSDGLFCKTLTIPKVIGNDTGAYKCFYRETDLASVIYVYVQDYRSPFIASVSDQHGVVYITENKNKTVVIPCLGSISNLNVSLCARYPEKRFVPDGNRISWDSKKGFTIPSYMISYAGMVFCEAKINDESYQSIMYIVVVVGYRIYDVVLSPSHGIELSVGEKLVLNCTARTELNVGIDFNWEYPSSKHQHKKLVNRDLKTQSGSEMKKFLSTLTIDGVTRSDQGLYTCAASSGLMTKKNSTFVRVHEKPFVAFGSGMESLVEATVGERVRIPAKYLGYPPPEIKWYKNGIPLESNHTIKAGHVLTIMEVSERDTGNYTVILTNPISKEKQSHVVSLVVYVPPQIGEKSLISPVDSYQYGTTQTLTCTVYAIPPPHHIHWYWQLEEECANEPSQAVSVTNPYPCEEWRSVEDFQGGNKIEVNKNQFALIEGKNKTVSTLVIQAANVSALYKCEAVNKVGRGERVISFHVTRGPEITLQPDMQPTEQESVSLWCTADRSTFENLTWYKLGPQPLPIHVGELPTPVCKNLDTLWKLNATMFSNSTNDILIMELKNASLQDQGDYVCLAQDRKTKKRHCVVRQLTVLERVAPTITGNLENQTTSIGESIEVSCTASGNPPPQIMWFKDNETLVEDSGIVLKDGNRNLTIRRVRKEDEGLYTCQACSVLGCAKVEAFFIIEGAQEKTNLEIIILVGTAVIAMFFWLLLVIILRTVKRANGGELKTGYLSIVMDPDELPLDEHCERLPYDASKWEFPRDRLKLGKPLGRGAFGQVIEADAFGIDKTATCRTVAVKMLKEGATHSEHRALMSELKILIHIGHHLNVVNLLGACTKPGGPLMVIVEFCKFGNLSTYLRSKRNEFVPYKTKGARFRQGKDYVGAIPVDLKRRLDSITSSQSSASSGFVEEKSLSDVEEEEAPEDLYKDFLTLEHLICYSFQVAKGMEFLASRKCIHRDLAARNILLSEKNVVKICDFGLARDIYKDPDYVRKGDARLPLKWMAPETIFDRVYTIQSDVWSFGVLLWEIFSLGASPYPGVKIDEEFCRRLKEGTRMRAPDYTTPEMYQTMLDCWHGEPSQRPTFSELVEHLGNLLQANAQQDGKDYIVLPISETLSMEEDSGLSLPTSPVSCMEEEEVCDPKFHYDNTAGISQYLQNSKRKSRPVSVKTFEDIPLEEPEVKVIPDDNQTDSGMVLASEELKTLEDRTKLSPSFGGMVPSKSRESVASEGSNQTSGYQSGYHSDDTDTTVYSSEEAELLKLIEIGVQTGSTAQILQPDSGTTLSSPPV

PBMC = assay: Inhibition of LPS-induced TNFalpha production in human PBMC by ELISA; type: functional, cell-based
In short: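 PBMC from healthy donors, isolated on ficoll, plated at 1×10^6 cells/mL in RPMI with 10% FBS. Compound was preincubated for 30 min, then cells were stimulated with 25 ng/mL LPS (final) for 6 h at 37 °C, 5% CO2. Supernatant TNF-α was measured by ELISA.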

[9] = target: T3, Inhibitor of nuclear factor kappa-B kinase subunit beta (Homo sapiens, UniProt O14920); assay: Inhibition of human IKK2beta
T3 sequence (O14920 whole entry): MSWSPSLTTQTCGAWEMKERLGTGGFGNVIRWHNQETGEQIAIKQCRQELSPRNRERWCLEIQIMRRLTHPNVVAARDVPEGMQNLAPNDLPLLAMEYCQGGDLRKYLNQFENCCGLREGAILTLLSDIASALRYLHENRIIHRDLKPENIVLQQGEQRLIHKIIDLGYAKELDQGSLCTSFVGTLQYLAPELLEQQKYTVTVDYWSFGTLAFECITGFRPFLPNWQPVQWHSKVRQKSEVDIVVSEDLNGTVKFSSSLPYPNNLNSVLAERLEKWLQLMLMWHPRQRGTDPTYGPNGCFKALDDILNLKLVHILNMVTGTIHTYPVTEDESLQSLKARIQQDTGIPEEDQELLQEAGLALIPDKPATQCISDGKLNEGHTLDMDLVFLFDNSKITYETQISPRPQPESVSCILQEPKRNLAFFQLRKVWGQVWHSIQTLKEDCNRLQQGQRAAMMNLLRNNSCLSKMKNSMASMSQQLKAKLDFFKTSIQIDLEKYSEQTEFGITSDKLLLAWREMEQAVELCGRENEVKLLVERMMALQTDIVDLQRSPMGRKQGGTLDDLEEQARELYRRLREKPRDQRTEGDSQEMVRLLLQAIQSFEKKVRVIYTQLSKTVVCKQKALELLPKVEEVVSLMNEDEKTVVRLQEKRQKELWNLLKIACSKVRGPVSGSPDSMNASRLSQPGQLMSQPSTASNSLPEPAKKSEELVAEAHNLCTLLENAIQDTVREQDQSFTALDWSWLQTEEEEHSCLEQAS

Mus musculus [10] = assay: Inhibition of LPS-induced TNFalpha release in po dosed BALB/c mouse after 90 mins; type: functional; conditions: 1.5 h
In short: (§2)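 Female BALB/c mice, 6–8 weeks old. Compound in 100% PEG 300 given by oral gavage 30 min before ip LPS (0.1 mL of 10 μg/mL in PBS). Blood was taken 90 min after LPS and serum TNF-α measured by ELISA. Mean ± SD, n = 8 mice per group.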

[11] = target: cAMP-dependent protein kinase (PKA) (Homo sapiens, UniProt P22694+P17612+P22612); assay: Inhibition of PKA; type: protein assay
Mus musculus [12] = assay: Inhibition of LPS-induced TNFalpha release in BALB/c mouse at 5 mg/kg, po after 90 mins; type: functional, organism-based; set-up: dose 5 mg/kg; in short: as §2
[13] = Bioavailability in mouse; type: ADME, organism-based; conditions: in vivo
[14] = target: MAP kinase-activated protein kinase 2 (Homo sapiens, UniProt P49137); assay: Inhibition of MK2
Sequence of MAP kinase-activated protein kinase 2 (P49137 whole entry): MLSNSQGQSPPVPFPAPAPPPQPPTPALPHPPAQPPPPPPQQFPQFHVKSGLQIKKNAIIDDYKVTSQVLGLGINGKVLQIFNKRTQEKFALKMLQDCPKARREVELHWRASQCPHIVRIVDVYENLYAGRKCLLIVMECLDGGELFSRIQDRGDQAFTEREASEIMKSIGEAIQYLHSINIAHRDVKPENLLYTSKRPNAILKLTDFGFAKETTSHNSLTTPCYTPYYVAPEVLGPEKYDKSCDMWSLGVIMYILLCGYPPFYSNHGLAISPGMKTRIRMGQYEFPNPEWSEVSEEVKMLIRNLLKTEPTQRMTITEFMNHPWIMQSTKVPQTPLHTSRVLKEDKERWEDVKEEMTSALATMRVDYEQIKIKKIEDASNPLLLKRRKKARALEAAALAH

[15] = Metabolic stability in mouse liver microsomes; type: ADME, Microsome
[16] = target: Mitogen-activated protein kinase 11 (Homo sapiens, UniProt Q15759); assay: Inhibition of human p38beta
Sequence of Mitogen-activated protein kinase 11 (Q15759 whole entry): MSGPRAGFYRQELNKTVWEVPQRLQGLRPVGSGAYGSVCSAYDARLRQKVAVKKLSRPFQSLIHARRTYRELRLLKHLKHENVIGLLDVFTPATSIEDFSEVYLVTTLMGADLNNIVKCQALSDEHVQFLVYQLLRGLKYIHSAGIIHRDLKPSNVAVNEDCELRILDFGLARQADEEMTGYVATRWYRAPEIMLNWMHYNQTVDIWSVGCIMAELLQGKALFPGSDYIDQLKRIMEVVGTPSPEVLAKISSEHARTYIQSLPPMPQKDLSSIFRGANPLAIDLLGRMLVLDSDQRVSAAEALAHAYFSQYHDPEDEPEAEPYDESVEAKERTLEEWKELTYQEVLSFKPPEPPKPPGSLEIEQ

[17] = target: Tyrosine-protein kinase Lck (Homo sapiens, UniProt P06239); assay: Inhibition of LCK
Sequence of Tyrosine-protein kinase Lck (P06239 whole entry): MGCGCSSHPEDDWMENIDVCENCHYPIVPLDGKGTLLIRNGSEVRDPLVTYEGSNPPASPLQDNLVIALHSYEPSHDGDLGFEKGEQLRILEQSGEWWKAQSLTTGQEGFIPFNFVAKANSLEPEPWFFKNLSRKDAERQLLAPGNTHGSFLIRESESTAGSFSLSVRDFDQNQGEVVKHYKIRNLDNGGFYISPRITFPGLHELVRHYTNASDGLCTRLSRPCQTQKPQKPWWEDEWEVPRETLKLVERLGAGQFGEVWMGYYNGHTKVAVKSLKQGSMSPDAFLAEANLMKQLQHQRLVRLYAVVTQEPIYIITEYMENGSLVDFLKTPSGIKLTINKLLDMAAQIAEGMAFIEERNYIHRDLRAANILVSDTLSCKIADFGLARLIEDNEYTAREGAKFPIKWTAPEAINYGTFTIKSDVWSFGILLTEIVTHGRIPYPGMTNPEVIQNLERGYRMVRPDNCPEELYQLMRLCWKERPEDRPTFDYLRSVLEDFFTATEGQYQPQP

Rattus norvegicus = assay: Suppression of paw swelling in adjuvant arthritis Lewis rat model at 50 mg/kg, po BID
Mus musculus [18] = assay: Inhibition of LPS-induced TNFalpha release in BALB/c mouse administered at 10 mg/kg before 30 mins of LPS challenge; type: functional, organism-based; set-up: dose 10 mg/kg; in short: as §1
[19] = target: Protein kinase C delta type (Homo sapiens, UniProt Q05655); assay: Inhibition of PKCdelta
Sequence of Protein kinase C delta type (Q05655 whole entry): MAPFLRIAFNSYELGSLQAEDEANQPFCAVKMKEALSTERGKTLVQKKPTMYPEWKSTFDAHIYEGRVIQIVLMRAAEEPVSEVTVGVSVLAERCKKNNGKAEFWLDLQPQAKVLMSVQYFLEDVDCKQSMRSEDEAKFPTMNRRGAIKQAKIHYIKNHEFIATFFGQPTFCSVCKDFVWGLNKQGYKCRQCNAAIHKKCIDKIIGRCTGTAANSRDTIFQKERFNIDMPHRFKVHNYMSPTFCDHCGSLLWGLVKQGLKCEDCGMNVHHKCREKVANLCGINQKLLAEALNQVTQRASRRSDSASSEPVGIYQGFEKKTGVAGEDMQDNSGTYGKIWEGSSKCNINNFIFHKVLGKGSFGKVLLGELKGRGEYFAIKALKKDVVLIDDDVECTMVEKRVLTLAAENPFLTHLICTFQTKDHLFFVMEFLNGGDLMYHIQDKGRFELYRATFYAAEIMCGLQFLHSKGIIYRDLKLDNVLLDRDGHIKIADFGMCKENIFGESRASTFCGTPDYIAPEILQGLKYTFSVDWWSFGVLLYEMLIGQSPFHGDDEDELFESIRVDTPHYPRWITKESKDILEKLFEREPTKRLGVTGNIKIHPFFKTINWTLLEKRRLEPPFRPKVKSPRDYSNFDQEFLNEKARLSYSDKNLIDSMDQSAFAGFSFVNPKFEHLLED

[20] = Half life in mouse; type: ADME, organism-based; conditions: in vivo

Sequence of Mitogen-activated protein kinase 14 (Q16539 whole entry): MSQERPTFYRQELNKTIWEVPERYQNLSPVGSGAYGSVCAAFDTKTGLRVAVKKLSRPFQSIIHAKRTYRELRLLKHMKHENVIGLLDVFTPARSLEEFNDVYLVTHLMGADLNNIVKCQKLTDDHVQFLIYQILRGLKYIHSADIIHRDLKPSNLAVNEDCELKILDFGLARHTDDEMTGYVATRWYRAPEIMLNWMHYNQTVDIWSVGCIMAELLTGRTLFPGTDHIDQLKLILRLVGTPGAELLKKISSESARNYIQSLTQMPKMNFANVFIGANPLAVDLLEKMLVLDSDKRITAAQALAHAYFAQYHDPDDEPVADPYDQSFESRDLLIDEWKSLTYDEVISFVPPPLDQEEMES

IC50 [1]: 1420 nM
SMILES: Cc1ccc(C(N)=O)cc1Nc1nc(NC[C@@H]2CC[C@H]3C[C@@H]2C3(C)C)nc(N2CCCN(C)CC2)n1

IC50 (THP-1): 680 nM
IC50 [1]: 264 nM
SMILES: COCCNC(=O)c1ccc(C)c(Nc2nc(N[C@H]3CCNC3)nc(N(C)CC(C)(C)C)n2)c1

IC50 (THP-1): 16 nM
IC50 [1]: 8 nM
SMILES: CONC(=O)c1ccc(C)c(Nc2nc(N[C@H]3CCNC3)nc(N(C)CC(C)(C)C)n2)c1

IC50 [1]: 5900 nM
SMILES: Cc1ccc(C(N)=O)cc1Nc1nc(N)nc(NC[C@@H]2CC[C@H]3C[C@@H]2C3(C)C)n1

IC50 (THP-1): > 250 nM
IC50 [1]: 346 nM
SMILES: COC(=O)c1ccc(C)c(Nc2nc(N[C@H]3CCNC3)nc(N(C)CC(C)(C)C)n2)c1

IC50 (THP-1): 325 nM
IC50 [1]: 28 nM
SMILES: Cc1ccc(C(N)=O)cc1Nc1nc(N[C@H]2CCNC2)nc(N(C)CC(C)C)n1

Stability (Liver microsomes): 0.2 nmol/mg/min
IC50 [3]: > 10000 nM
IC50 [5]: > 10000 nM
IC50 [6]: > 50000 nM
clearance [7]: 107 mL/min/kg
IC50 [8]: > 10000 nM
IC50 [9]: > 10000 nM
IC50 [11]: > 10000 nM
IC50 (THP-1): 85 nM
IC50 [1]: 44 nM
bioavailability [13]: 8%
IC50 [14]: > 10000 nM
Stability [15]: 0.8 nmol/mg/min
IC50 [16]: 22 nM
IC50 [17]: > 10000 nM
IC50 [19]: > 10000 nM
half-life [20]: 42 min
SMILES: CONC(=O)c1ccc(C)c(Nc2nc(N(C)CC(C)(C)C)nc(N3CCCN(C)CC3)n2)c1
Activity (Mus musculus [2]): Active
Activity [4]: 70%
IC50 (PBMC): 4.6 nM
ED50 (Mus musculus [10]): 3 mg/kg
Activity (Mus musculus [12]): Active
Activity (Rattus norvegicus): 50%
Activity (Mus musculus [18]): Active

IC50 (THP-1): > 5000 nM
IC50 [1]: 73 nM
SMILES: Cc1ccc(C(N)=O)cc1Nc1nc(NCC(C)C)nc(N[C@H]2CCNC2)n1

IC50 (THP-1): 140 nM
IC50 [1]: 31 nM
SMILES: CCNC(=O)c1ccc(C)c(Nc2nc(N[C@H]3CCNC3)nc(N(C)CC(C)(C)C)n2)c1

IC50 (THP-1): 167 nM
IC50 [1]: 24 nM
SMILES: Cc1ccc(C(N)=O)cc1Nc1nc(N[C@H]2CCNC2)nc(N(C)CC(C)(C)C)n1

IC50 (THP-1): 158 nM
IC50 [1]: 57 nM
SMILES: CONC(=O)c1ccc(C)c(Nc2nc(N(C)CC(C)(C)C)nc(N3CCN(C)CC3)n2)c1

Reference: ChEMBL document CHEMBL1149254, “The discovery of orally active triaminotriazine aniline amides as inhibitors of p38 MAP kinase” (J Med Chem, 2004)
